Results gathered from unrelated publications.
Protocols differ between the studies behind these lines.
BRAF: Serine/threonine-protein kinase B-raf (BRAF, Homo sapiens, UniProt P15056)

C#Cc1n[nH]c2c(-c3cn([C@@H](C)c4ccccc4)c(=O)[nH]c3=O)cc(F)cc12
inhibition (BRAF; enzyme activity; inhibitor; 0.1 µM): -2.9%

O=c1[nH]c2ccccc2n1C1CCN(Cc2ccc(-c3[nH]c4cc5ncnc5cc4nc3-c3ccccc3)cc2)CC1
remaining signal (BRAF; cell-free assay; 0.5 µM): 101%

COc1ncccc1-c1cnn2ccc(N3CCN(C(=O)OC(C)C)CC3)nc12
remaining binding (BRAF; binding; competition with immobilised ligand; 1 µM): 100%

Cn1cc(-c2cc(F)cc(N3CCn4c(cc5c4CCCC5)C3=O)c2CO)cc(Nc2ccc(N3CCN(C4COC4)CC3)cn2)c1=O
inhibition (BRAF; enzyme activity; inhibitor; 0.1 µM): 7%

N#CC1(c2ccccn2)CCN(Cc2cc(C(=O)O)c(=O)n3ccccc23)CC1
remaining binding (BRAF; cell-free assay; competition with immobilised ligand; 1 µM): 93%

C#Cc1n[nH]c2c(-c3cn(C(C)c4ccccn4)c(=O)[nH]c3=O)cc(F)cc12 (centres unmarked)
inhibition (BRAF; enzyme activity; inhibitor; 1 µM): -2.7%

CNS(=O)(=O)Nc1nccc(Cc2c(C)c3ccc(Oc4ncccn4)cc3oc2=O)c1F
inhibition (BRAF; cell-free assay; competition with immobilised ligand; 10 µM): 89%

Cn1cncc1[C@@](O)(COc1ccc(C#N)cc1-c1ccc(OC(F)(F)F)cc1)c1ccc(C#N)cc1
remaining binding (BRAF; cell-free assay; competition with immobilised ligand; 1 µM): 100%

Cc1nn(C)cc1-c1nc2c(N3CCN(Cc4ccc(Cl)cc4)CC3)c(Cl)cnc2[nH]1
remaining binding (Serine/threonine-protein kinase B-raf (BRAF, Homo sapiens, UniProt P15056, V600E); binding; competition with immobilised ligand; 1 µM): 100%

Cn1cc(-c2cccc(N3CCc4c(sc5c4CC(C)(C)C5)C3=O)c2CO)cc(Nc2ccncn2)c1=O
inhibition (BRAF; enzyme activity; inhibitor; 1 µM): 21%

Nc1ncc(-c2nc(N3CCOCC3)nc(N3CCOCC3)n2)c(C(F)F)n1
remaining binding (BRAF; binding; competition with immobilised ligand; 10 µM): 36%
